ChEMBL document CHEMBL1137627, “Hit generation and exploration: imidazo[4,5-b]pyridine derivatives as inhibitors of Aurora kinases” (Bioorg Med Chem Lett, 2007)
The source made the active and inactive calls. The rule behind the calls is not given here.

How the values were obtained:
Aurora kinase A = biological target: T1, Aurora kinase A (Homo sapiens, UniProt O14965); assay: Inhibition of aurora A kinase
T1 sequence (O14965 whole entry): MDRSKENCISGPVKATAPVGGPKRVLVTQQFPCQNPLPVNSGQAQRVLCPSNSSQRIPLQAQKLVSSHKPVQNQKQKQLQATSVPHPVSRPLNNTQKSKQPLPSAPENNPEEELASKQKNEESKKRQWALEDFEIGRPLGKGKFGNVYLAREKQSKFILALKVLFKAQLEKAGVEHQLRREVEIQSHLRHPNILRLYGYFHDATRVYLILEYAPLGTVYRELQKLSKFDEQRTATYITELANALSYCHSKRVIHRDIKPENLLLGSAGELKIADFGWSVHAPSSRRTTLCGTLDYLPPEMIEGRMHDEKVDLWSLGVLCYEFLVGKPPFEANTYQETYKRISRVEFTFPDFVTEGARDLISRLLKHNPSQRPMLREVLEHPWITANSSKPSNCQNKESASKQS
How it was run: (§1)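 Aurora-A kinase activity measured by Flashplate or Filterplate assay at 20 µM ATP. Samples run in triplicate and mean reported; some IC50 values are the mean of independent determinations.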

[1] = biological target: T2, Aurora kinase A (Homo sapiens) (UniProt O14965); assay: Inhibition of aurora A kinase at 100 uM; how it was run: as §1
T2 sequence (whole entry): T1 sequence (O14965 whole entry)

Aurora kinase B = Aurora kinase B (Homo sapiens, UniProt Q96GD4); assay: Inhibition of recombinant aurora B kinase
How it was run: (§2)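 Purified recombinant Aurora kinase; IC50 determined by either a Flashplate or a Filterplate assay, with ATP in the assay at 20.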

Aurora kinase C = biological target: T3, Aurora kinase C (Homo sapiens, UniProt Q9UQB9); assay: Inhibition of recombinant aurora C kinase; how it was run: as §2
T3 sequence (Q9UQB9 whole entry): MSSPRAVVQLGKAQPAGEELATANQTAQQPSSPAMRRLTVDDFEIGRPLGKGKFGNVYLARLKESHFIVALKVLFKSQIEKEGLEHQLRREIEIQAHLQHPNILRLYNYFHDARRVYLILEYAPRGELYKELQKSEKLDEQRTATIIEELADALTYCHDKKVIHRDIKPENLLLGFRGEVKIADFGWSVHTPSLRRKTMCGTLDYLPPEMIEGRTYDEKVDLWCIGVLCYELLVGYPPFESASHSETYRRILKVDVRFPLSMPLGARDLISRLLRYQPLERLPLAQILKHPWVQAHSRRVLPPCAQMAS

HCT-116 = assay: Antiproliferative activity against HCT116 cells; assay type: functional; conditions: Homo sapiens
HeLa = assay: Antiproliferative activity against HeLa cells; assay type: functional; conditions: Homo sapiens
[2] = Metabolic stability in mouse liver microsomes after 30 mins; assay type: ADME, Microsome; conditions: read-out: Stability
How it was run: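 Compound incubated 30 min with mouse liver microsomes. Percent of parent compound remaining was reported.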

Cytochrome P450 1A2 = biological target: T4, Cytochrome P450 1A2 (Homo sapiens, UniProt P05177); assay: Inhibition of human CYP1A2 after 10 mins; assay type: ADME
T4 sequence (P05177 whole entry): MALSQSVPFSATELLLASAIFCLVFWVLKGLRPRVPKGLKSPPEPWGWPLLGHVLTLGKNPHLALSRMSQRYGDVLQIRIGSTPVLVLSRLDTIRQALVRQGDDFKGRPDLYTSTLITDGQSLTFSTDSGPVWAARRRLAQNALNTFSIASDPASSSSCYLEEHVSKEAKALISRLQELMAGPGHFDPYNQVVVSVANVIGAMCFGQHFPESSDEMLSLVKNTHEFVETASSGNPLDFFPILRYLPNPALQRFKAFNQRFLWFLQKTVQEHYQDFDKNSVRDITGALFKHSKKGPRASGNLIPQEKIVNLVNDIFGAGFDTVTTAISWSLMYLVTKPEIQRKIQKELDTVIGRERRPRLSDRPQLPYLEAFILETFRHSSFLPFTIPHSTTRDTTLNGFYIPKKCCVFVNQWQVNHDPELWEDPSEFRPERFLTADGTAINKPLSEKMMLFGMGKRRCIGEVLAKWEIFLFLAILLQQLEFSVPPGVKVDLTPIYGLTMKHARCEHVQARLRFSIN
How it was run: (§3)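 Inhibition of CYP isozymes assayed in pooled human liver microsomes from 50 individuals. Microsomal protein 0.5 mg/ml, 10 min incubation. Mephenytoin served as the CYP2C19 substrate. Metabolites were detected by LC–MS–MS with positive electrospray ionisation.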

Cytochrome P450 2A6 = biological target: T5, Cytochrome P450 2A6 (Homo sapiens, UniProt P11509); assay: Inhibition of human CYP2A6 after 10 mins; assay type: ADME; how it was run: as §3
T5 sequence (P11509 whole entry): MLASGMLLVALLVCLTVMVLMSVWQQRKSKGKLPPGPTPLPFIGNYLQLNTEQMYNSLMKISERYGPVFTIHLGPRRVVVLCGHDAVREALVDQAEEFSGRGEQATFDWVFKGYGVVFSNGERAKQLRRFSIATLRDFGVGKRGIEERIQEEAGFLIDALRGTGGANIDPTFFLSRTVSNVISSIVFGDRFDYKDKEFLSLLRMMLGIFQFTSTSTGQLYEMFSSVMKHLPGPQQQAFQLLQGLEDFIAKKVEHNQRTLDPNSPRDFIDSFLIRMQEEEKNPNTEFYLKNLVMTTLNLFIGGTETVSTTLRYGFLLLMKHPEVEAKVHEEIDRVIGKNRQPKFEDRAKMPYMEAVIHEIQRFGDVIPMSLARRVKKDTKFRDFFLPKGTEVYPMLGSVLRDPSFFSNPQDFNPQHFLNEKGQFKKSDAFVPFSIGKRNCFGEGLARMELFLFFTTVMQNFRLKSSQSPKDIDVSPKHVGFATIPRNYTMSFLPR

Cytochrome P450 2C19 = Cytochrome P450 2C19 (Homo sapiens, UniProt P33261); assay: Inhibition of human CYP2C19 after 10 mins; assay type: ADME; how it was run: as §3
Cytochrome P450 2D6 = Cytochrome P450 2D6 (Homo sapiens, UniProt P10635); assay: Inhibition of human CYP2D6 after 10 mins; assay type: ADME; how it was run: as §3
Cytochrome P450 2C9 = Cytochrome P450 2C9 (Homo sapiens, UniProt P11712); assay: Inhibition of human CYP2C9 after 10 mins; assay type: ADME; how it was run: as §3
[3] = biological target: T2, Aurora kinase A (Homo sapiens); assay: Inhibition of aurora A kinase at 10 uM; how it was run: as §1

Sequence of Cytochrome P450 2D6 (P10635 whole entry): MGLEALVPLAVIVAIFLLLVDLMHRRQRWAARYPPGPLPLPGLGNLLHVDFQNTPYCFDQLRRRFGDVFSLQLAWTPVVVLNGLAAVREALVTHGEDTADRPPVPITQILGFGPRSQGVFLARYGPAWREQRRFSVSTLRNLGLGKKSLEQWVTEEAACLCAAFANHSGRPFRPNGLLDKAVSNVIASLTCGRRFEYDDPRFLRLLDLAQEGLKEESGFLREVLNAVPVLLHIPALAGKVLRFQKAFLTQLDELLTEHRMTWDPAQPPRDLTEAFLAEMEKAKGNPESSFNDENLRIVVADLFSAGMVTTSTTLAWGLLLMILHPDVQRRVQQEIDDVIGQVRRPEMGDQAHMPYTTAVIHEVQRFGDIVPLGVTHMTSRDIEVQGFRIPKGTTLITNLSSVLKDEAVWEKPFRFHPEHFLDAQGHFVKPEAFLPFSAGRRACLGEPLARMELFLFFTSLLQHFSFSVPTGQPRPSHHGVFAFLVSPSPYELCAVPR
Sequence of Cytochrome P450 2C9 (P11712 whole entry): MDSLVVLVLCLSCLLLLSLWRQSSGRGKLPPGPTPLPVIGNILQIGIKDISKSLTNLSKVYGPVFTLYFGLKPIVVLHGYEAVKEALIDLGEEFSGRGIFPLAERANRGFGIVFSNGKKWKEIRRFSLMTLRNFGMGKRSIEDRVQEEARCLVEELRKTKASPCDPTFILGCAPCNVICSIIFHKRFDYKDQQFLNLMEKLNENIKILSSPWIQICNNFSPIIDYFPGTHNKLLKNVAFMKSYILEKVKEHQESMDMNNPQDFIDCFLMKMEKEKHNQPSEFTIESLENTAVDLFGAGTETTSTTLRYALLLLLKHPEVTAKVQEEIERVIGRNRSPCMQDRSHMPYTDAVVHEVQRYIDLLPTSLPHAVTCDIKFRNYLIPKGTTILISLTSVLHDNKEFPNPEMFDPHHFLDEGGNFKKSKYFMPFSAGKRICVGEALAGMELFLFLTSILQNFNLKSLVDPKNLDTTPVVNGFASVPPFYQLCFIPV
Sequence of Cytochrome P450 2C19 (P33261 whole entry): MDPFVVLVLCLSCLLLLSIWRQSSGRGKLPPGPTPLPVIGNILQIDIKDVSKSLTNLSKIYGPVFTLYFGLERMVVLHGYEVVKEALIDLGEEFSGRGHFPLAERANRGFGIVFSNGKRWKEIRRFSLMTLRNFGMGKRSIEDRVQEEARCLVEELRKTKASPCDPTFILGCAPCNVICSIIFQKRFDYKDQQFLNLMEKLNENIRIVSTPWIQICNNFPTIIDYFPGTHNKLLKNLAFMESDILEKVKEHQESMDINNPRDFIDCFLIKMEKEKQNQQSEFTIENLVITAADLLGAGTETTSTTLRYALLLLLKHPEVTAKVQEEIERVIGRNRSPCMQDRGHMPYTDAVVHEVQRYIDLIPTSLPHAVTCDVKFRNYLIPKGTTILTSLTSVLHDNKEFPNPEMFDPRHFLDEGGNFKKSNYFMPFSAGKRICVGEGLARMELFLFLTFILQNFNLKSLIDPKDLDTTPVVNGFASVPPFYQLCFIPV
Sequence of Aurora kinase B (Q96GD4 whole entry): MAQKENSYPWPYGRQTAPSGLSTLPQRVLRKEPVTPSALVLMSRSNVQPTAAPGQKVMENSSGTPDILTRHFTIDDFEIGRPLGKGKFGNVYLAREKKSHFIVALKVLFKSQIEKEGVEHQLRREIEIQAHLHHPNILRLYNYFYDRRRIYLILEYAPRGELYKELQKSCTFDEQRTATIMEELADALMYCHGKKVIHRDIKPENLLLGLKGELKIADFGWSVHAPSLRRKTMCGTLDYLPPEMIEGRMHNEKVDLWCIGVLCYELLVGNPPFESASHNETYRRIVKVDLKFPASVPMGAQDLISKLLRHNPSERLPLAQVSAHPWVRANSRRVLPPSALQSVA

Compound | IC50 (Aurora kinase A) | other results
COc1cc2ncnc(N3CCN(CC(=O)N(C)c4ccccc4)CC3)c2cc1OC | 16.5 µM | –
CN(C)c1ccc(-c2nc3cc(C(F)(F)F)cnc3[nH]2)cc1 | 0.74 µM | –
COc1cc2ncnc(N3CCN(c4cnccn4)CC3)c2cc1OC | – | Activity [1]: inactive
c1cnc2nc(-c3ccc(C4CCCCN4)cc3)[nH]c2c1 (stereo not given) | 4.4 µM | –
CN(C)c1ccc(-c2nc3ncc(-c4cccc(O)c4)cc3[nH]2)cc1 | 18 µM | –
CN(C)c1ccc(-c2nc3c(N4CCN(CC(=O)Nc5nccs5)CC4)c(Cl)cnc3[nH]2)cc1 | – | IC50 (Aurora kinase B): 0.198 µM; IC50 (Aurora kinase C): 0.227 µM; GI50 (HCT-116): 0.35 µM; GI50 (HeLa): 0.2 µM; remaining at 0.5 h [2]: 75%; IC50 (Cytochrome P450 1A2): > 10 µM; IC50 (Cytochrome P450 2A6): > 10 µM; IC50 (Cytochrome P450 2C19): > 10 µM; IC50 (Cytochrome P450 2D6): > 10 µM; IC50 (Cytochrome P450 2C9): 10 µM
CN(C)c1ccc(-c2nc3ncc(Cl)c(Cl)c3[nH]2)cc1 | 0.25 µM | –
CCn1c(-c2ccc(N(C)C)cc2)nc2cccnc21 | – | inhibition [1]: 26%
CN(C)c1ccc(-c2nc3cc(-c4ccc5c(c4)OCO5)cnc3[nH]2)cc1 | – | inhibition [1]: 33%
CN(C)c1ccc(-c2nc3cccnc3[nH]2)cc1 | 4.3 µM | –
CN(C)c1cccc(-c2nc3cccnc3[nH]2)c1 | 10 µM | –
COc1cc2ncnc(N3CCN(C(C)c4ccccc4)CC3)c2cc1OC (stereo not given) | 25 µM | –
COc1cc2ncnc(N3CCN(CC(=O)Nc4nccs4)CC3)c2cc1OC | 5.9 µM | –
COc1cc2ncnc(N3CCN(Cc4cccc5ccccc45)CC3)c2cc1OC | 9.6 µM | –
COc1cc2ncnc(N3CCN(CC(=O)OC(C)(C)C)CC3)c2cc1OC | – | Activity [1]: inactive
Cc1ccnc2nc(-c3ccc(N(C)C)cc3)[nH]c12 | 7 µM | –
COc1cc2ncnc(N3CCN(CC(=O)N4CCCC4)CC3)c2cc1OC | 98 µM | –
CN(C)c1ccc(-c2nc3cc(-c4cccnc4)cnc3[nH]2)cc1 | – | inhibition [3]: 28%
COc1cc2ncnc(N3CCN(CCc4ccccc4)CC3)c2cc1OC | 76 µM | –
COc1cc2ncnc(N3CCN(c4ncccn4)CC3)c2cc1OC | – | Activity [1]: inactive

Compound | IC50 (Aurora kinase A) | other results
CN(C)c1ccc(-c2nc3ncc(Br)cc3[nH]2)cc1 | 0.49 µM | –
CC(=O)c1cccc(-c2cnc3[nH]c(-c4ccc(N(C)C)cc4)nc3c2)c1 | 9 µM | –
COc1ccc(-c2cnc3nc(-c4ccc(N(C)C)cc4)[nH]c3c2)cc1 | 20 µM | –
CN(C)c1ccc(-c2nc3cc(-c4cccs4)cnc3[nH]2)cc1 | – | inhibition [3]: 34%
c1cnc2nc(-c3ccc(N4CCCC4)cc3)[nH]c2c1 | 4.6 µM | –
Cc1cnc2[nH]c(-c3ccc(N(C)C)cc3)nc2c1 | 6.9 µM | –
N#Cc1ccc(-c2nc3cccnc3[nH]2)cc1 | – | inhibition [3]: 38%
CN(C)c1ccc(-c2nc3c(N4CCN(CC(=O)Nc5nccs5)CC4)ccnc3[nH]2)cc1 | 0.87 µM | –
COc1cc2ncnc(N3CCN(CCn4ccnc4)CC3)c2cc1OC | – | Activity [1]: inactive
CN(C)c1ccc(-c2nc3cc[nH]cc-3n2)cc1 | 12.5 µM | inhibition [3]: 35%
COc1cc2ncnc(N3CCN(CCOc4ccccc4)CC3)c2cc1OC | 35 µM | –
COc1cccc(-c2nc3ncccc3[nH]2)c1 | 16 µM | –
CN(C)c1ccccc1-c1nc2cccnc2[nH]1 | – | inhibition [3]: 20%
COc1ccccc1-c1nc2ccc[nH]c-2n1 | 29 µM | –
CN(C)c1ccc(-c2nc3cc(-c4cccc(O)c4)cnc3[nH]2)cc1 | – | inhibition [3]: 31%
COc1cc2ncnc(N3CCN(Cc4ccc(F)cc4)CC3)c2cc1OC | 40 µM | –
CN(C)c1ccc(-c2nc3ccccc3[nH]2)cc1 | – | inhibition [1]: 8%
CN(C)c1ccc(-c2nc3c(Cl)ccnc3[nH]2)cc1 | 2.4 µM | –
COc1ccc(-c2nc3ncccc3[nH]2)cc1 | 6.6 µM | –
CN(C)c1ccc(-c2nc3cc(Cl)cnc3[nH]2)cc1 | 0.57 µM | –
